# An excerpt weighted towards active compounds, which were near 4.9% of everything screened.
# APP 5'UTR act = activators of APP 5'UTR luciferase reporter, primary screen, SH-SY5Y cells; SH-SY5Y APP 5'UTR luciferase reporter, luminescence; zero percent = DMSO vehicle wells; activation, % at 2 µM; 1% of 190,000 active;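 active means activation above a set limit, based on mean plus 3 SD of controls, cut at about 140% in these data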
# STAT1 inh = STAT1 signaling inhibitors, primary screen, cell-based, HTS, luciferase reporter; 0.35% of 200,000 active; NIH 3T3 STAT1-luciferase reporter, IFN-gamma, luminescence; inhibition, % at 5.5 µM; AID 920, 2007;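 active means inhibition above a set limit, the mean inhibition across all tested compounds plus 3 SD, cut at about 34% in these data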;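 further: 0% = IFN-gamma with DMSO and 100% = IFN-gamma with 300 µM nifuroxazide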
# STAT3 activator = IL-6 driven STAT3 reporter potentiators, primary screen, U3A cells, luciferase, luminescence, MLSCN library | IL-6 STAT3-luciferase reporter; 100% = signal with IL-6 EC80 alone | activation (% of control), % at 5.6 µM | 0.91% of 190,000 active | AID 871, 2007;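 active means activation above the screen-wide mean of compound activation plus 3 SD, cut at about 130% in these data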;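 further: 0% = background luminescence of wells with medium and substrate only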
#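 system = STAT3-luciferase reporter U3A cells | reagent = IL-6 stimulus at 33 ng/mL final | timing = 1 h compound pre-exposure, 6 h IL-6 stimulation, 37 °C | measured by = luminescence | evaluation = % activation versus median of IL-6-stimulated wells | control set = IL-6-only wells as 100% reference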
# STAT3 inh = IL-6 driven STAT3 reporter inhibitors, primary screen, U3A cells, luciferase, luminescence, MLSCN library. IL-6 STAT3-luciferase reporter; host cell line lacks STAT1. inhibition, % at 5.5 µM. 0.89% of 190,000 active. AID 862, 2007;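 active means inhibition above the mean inhibition across all screened compounds plus 3 SD, cut at about 44% in these data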;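 further: 0% = DMSO only wells and 100% = 100 µM nifuroxazide control wells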
# NF-kB neuron act = activators of NF-kB expression in neurons, primary screen, cell-based, HTS. human neuronal cells, NF-kB reporter expression; hits give high values. 1.6% of 190,000 active. fold change at 12.5 µM; in the data active means fold change above about 3.3
# STAT1 act = STAT1 signaling activators, primary screen, cell-based, HTS, luciferase reporter | NIH 3T3 STAT1-luciferase reporter, IFN-gamma, luminescence; 100% = IFN-gamma alone, no compound | activation (% of control), % at 5.5 µM | 2.6% of 200,000 active | AID 932, 2007;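 active means activation above the screen-wide mean activation plus 3 SD, cut at about 130% in these data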;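 further: raw ratio to IFN-gamma control signal so 100% means no change and 0% no light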
# Numbers without * were called inactive; · = no result given.
SMILES,APP 5'UTR act,STAT1 inh,STAT3 activator,STAT3 inh,NF-kB neuron act,STAT1 act
Cc1c(C(=O)c2ccc([N+](=O)[O-])cc2)c(=O)n(C)c(=O)n1C,4,-2,109,0,1.3,102
CCOC(=O)Cc1cnc(NC(=O)CSc2nc(C)c(CC)c(=O)[nH]2)s1,5,3,105,0,1,98
CCCc1ccccc1OCCNC(=O)c1cc(=O)n(C)c(=O)n1C,6,27,89,20,0.97,74
O=C1C(c2ccncc2)=C(O)c2ccccc21,160*,-1,81,27,3.5*,101
c1ccc(-c2cc3n(c2)CCc2ccccc2-3)cc1,48,-43,191*,-106,2.9,130*
c1ccc(-c2nnc(-c3ccccc3)o2)cc1,163*,-43,99,4,4.6*,139*
Cc1cc([N+](=O)[O-])nn1CC(=O)NCCc1c[nH]c2ccccc12,15,-11,104,-4,1,109
O=C(Nc1cccc2ccccc12)c1ccc([N+](=O)[O-])s1,-25,9,76,31,3.8*,91
CC(C)n1cc(/C=C2\NC(=O)N(c3cccc(Cl)c3)C2=O)c2ccccc21,-5,4,105,-2,1.1,96
Brc1cc2c(cc1/C=N/Nc1nc3ccccc3s1)OCO2,30,-36,121,-26,1.7,132*
CCCn1cnc2cc(NC(=O)c3cccs3)ccc21,97,-45,109,-5,·,138*
Cc1ccc(NC(=O)CN(C)Cc2nc3c(Br)cc(Br)cc3c(=O)[nH]2)cc1,12,2,101,0,1.4,97
Cc1cccc(NC(=O)c2ccc3ccccc3n2)c1C,211*,-38,142*,-48,9.1*,134*
Cc1ccc(-c2nn(-c3ccccc3)cc2CSC(=N)N)cc1,16,-2,103,-3,4.9*,102
Cc1ccc(CNC(=O)CNS(=O)(=O)c2ccc3nc(C)sc3c2)cc1,15,3,95,10,0.98,96
CCn1c(CCCc2ccc(OC)c(C)c2)n[nH]c1=S,-14,5,102,5,1.1,94
Cc1cc(C)c(C)c(N=Nc2nc3ccccc3n2C)c1C,56,-8,83,21,1.5,107
O=C(/C=C/c1ccc2c(c1)OCO2)Nc1nc(-c2ccc(F)cc2)cs1,9,9,100,0,1.3,92
Cc1ccc(/C(CSc2nccn2-c2ncc(C(F)(F)F)cc2Cl)=N\O)cc1,1,22,96,11,0.84,81
Oc1ccc2ccccc2c1/C=N/Nc1nnc(-c2ncc[nH]2)c2ccccc12,6,29,84,24,0.8,74
Cc1cc(C)n(-c2ccc(C(=O)Nc3cccnc3Cl)cc2)n1,-6,-1,82,23,1.1,102
Cc1c(Cl)cccc1NC(=O)c1cc(-c2ccccc2O)n[nH]1,70,-7,92,10,1.6,106
Cc1nc2ccc(Cl)cc2c(-c2ccccc2F)c1CC(=O)O,11,6,96,4,1,95
CSc1ccc(/C=N/NC(=O)c2cccc(O)c2)cc1,159*,4,65,47*,4.5*,97
COCCn1c(=NC(=O)c2cc3ccccc3oc2=O)sc2cc(S(N)(=O)=O)ccc21,-10,-2,100,-3,0.94,102
SMILES,APP 5'UTR act,STAT1 inh,STAT3 activator,STAT3 inh,NF-kB neuron act,STAT1 act
O=C1/C(=C/c2c[nH]c3ccccc23)CCC/C1=C\c1c[nH]c2ccccc12,19,-11,90,12,1,110
O=C(Oc1ccc(/C=N/O)cc1)c1ccccc1Cl,61,-48,100,5,2,142*
O=Cc1s/c(=N\S(=O)(=O)c2ccccc2)n(CCCCl)c1Cl,-95,-38,101,1,0.12,136*
O=C(COc1ccccc1Cl)c1ccc[nH]1,13,-23,96,6,1.4,120
CS(=O)(=O)N1CCN(CC(=O)NC2CCCCC2)CC1,17,0,102,3,1,98
Nc1ccc(/C=C/C(=O)c2cccs2)cc1,143*,-26,99,4,5.9*,122
CN(C)c1ccc(N=Cc2nc(-c3ccccc3)oc2OC(=O)c2ccccc2)cc1,155*,-21,115,-22,2,122
COc1ccccc1NC(=O)Nc1nnc(C(C)C)s1,43,-44,107,-5,1.7,140*
COc1cccc(NC(=O)C(NC2CCCC2)c2ccccc2)c1 (stereo not given),1,3,104,0,1.1,98
Nc1ccc2oc3ccc(N)cc3c(=O)c2c1,·,-52,87,16,2.1,143*
Cc1cccc(NC(=O)CSc2nnc(-c3ccccc3C)o2)c1,151*,-6,80,27,4.7*,105
CCOC(=O)CC(=O)CSc1ncnc2c1cnn2-c1ccccc1,45,-47,94,11,3.8*,143*
C=CCOc1ccc(CNc2ccc3[nH]c(=O)[nH]c3c2)cc1,-13,1,91,15,1.3,99
Nc1n[nH]c(N)c1N=Nc1ccc(Cl)cc1Cl,40,-17,85,19,1,115
O=C(Nc1nnc(SCc2ccc(F)cc2)s1)c1ccccn1,-44,1,84,27,1.1,97
O=C(CCSc1ccc(Cl)cc1)N1CCCCCC1,38,-35,103,7,2.3,132*
N#C/C(=N\Nc1ccc(S(=O)(=O)N2CCCCCC2)cc1)C(N)=S,10,15,83,24,1,86
COc1ccc(C(=O)Nc2nc3ccccc3[nH]2)cc1OC,92,-31,85,20,2.4,129*
CSc1nc2ccccc2n1Cc1c(Cl)cccc1Cl,13,2,87,16,0.68,102
COc1ccc(-n2nc(C(=O)NCC(=O)N3CCN(c4ccccn4)CC3)c3ccccc3c2=O)cc1OC,1,-17,102,4,1,115
CCCC(=O)NC(c1ccccc1OC)c1ccc2cccnc2c1O (stereo not given),-75,6,90,14,4.7*,93
O=C(Nc1ccc(N2CCOCC2)c(Cl)c1)c1ccco1,113,-52,84,22,3.4*,149*
Cc1ccc(OCCCSc2ncccn2)cc1C,66,-37,113,-14,1.9,135*
Cc1cccc(-c2noc(-c3ccoc3C)n2)c1,105,-53,100,0,2.1,150*
